Here are results for three compounds from paper PMC8223535 (The Yale Journal of Biology and Medicine, 2021).

The structures appear in SMILES notation.

The subject of series [1] is T. brucei brucei (Lafia strain). Put plainly: In vivo anti-Trypanosoma evaluation in infected rats. Also on record: species or system Trypanosoma brucei brucei in male Wistar rats. The conditions noted are these: 3.5 mg/kg bw in corn oil, reference drug, data not shown. Put shortly:
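Male Wistar rats (120–130 g, acclimated 14 days) each received 0.2 mL of infected rat blood diluted in 0.9% saline (1 x 102 trypanosomes). Dosing began after the 72-h lag, on the first parasite-positive day. It ran daily for 5 days: test compound at 40 mg/kg bw or diminazene aceturate at 3.5 mg/kg bw, in corn oil. Controls were vehicle-infected and uninfected. Tail-blood smears were counted at ×100, and survival was tracked. n=5, mean ± SEM, ANOVA with Dunnett.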

In series [2] the test system is Trypanosoma congolense IL3000 bloodstream form. Put plainly: In vitro anti-Trypanosoma activity, luminescence-based parasite viability. In kind it is cell-based. The following applies: 72 h, 0 to 25 µg/mL. In outline: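 T. congolense IL3000 bloodstream forms were kept in HMI-9-type medium (IMDM, 20% FBS, supplements) in air at 33°C. Parasites were seeded at 1 × 10^5 cells/mL with test compound at 0 to 25 µg/mL and incubated 72 h at 33°C. Viability was read by ATP luminescence. Pentamidine was the reference. The 50% value came from a non-linear regression dose-response fit. Triplicates, three independent runs.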

The conditions of series [3]: cited from earlier work.

On to `CC(=O)NCC(=O)O.CC(=O)NCC(=O)O.N=C(N)c1ccc(N=NNc2ccc(C(=N)N)cc2)cc1` [diminazene aceturate], for which, in series [1], the “outcome of infected rats (survival)” value is “survived the infection” and the “systemic parasite burden of infected rats” value was “systemic parasite burden cleared”. Consider `N=C(N)c1ccc(OCCCCCOc2ccc(C(=N)N)cc2)cc1` [pentamidine], for which the “effect on in vitro growth of T. congolense (in words)” value in series [2] was “appreciably hindered the in vitro growth of T. congolense”. In the case of `Nc1nc(N)nc(Nc2ccc([As]3SCC(CO)S3)cc2)n1` (centres unmarked) [melarsoprol], the encephalopathy entry in series [3] (patients treated for late-stage trypanosomiasis) is on record as “more than 10 % of patients”. In series [3] (share of the encephalopathy cases), the “fatal outcomes among encephalopathy cases” value is on record as 40%.
